Experiment [1] relates to Hs-578T. Briefly: Cytotoxicity against human Hs578T cells after 72 hrs by CellTiter-Glo assay. It is filed as functional, cell-based. A digest of the protocol: (§1)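 Breast lines (normal Hs578Bst; cancer Hs578T, T47D, Sk-Br-3, MCF-7) seeded at 3000 cells/well in 384-well plates, attached overnight. Compound dispensed acoustically at 14 concentrations spanning 0.002−40 μM, 72 h incubation. Viability by CellTiter-Glo luminescence read after 2 min shaking and 15 min stabilization. Triplicate dose−response curves, data normalized to median, IC50 from curve fit.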

Experiment [2] deals with Hs-578T. Briefly: Cytotoxicity against human Hs578T cells at 40 uM after 72 hrs by CellTiter-Glo assay relative to untreated control. It is filed as functional, cell-based. A digest of the protocol: (§2)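 Hs578T or Hs578Bst cells plated at 3000/well in 384-well format, grown overnight, then exposed to 40 μM (top of a 14-point 0.002−40 μM series) for 72 h. CellTiter-Glo luminescence after 2 min shaking plus 15 min stabilization; viability given as percent of control, n = 3, ± SD.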

Experiment [3] can be described thus: Cytotoxicity against human Hs578Bst cells after 72 hrs by CellTiter-Glo assay. The class given is cell-based. A digest of the protocol:
as §1
In general terms: Cellular ATP, detected with luciferase, serves as a proxy for viable cell number.

Another experiment concerns SK-BR-3. Put plainly: Cytotoxicity against human SK-BR-3 cells after 72 hrs by CellTiter-Glo assay. It is filed as functional, cell-based. The settings on record: SK-BR-3, 72 h. The method in brief:
as §1

A short description of experiment [4]: Cytotoxicity against human Hs578Bst cells at 40 uM after 72 hrs by CellTiter-Glo assay relative to untreated control. The class given is cell-based. The method in brief: as §2
A further experiment deals with T47D. Put plainly: Cytotoxicity against human T47D cells after 72 hrs by CellTiter-Glo assay. The class given is functional, cell-based. A digest of the protocol:
as §1

Another experiment concerns MCF7. Put plainly: Cytotoxicity against human MCF7 cells after 72 hrs by CellTiter-Glo assay. The class given is functional, cell-based. Conditions: MCF7, 72 h. The method in brief:
as §1

The source of these data is ChEMBL document CHEMBL2021788, “Cytotoxic cardiac glycosides and other compounds from Asclepias syriaca” (J Nat Prod, 2012).

As a reminder, the IC50 is the concentration needed to halve the response being measured. Read a low IC50 as inhibition by little substance.

For `C[C@H]1O[C@@H](O[C@H]2CC[C@@]3(C)[C@@H](CC[C@@H]4[C@@H]3CC[C@]3(C)[C@](O)(C5=CC(=O)OC5)CC[C@]43O)C2)[C@H](O)[C@H](O)[C@@H]1O[C@@H]1O[C@H](CO)[C@@H](O)[C@H](O)[C@H]1O`, the IC50 in the experiment on Hs-578T [1] was more than 40 µM; in experiment [3], 14.2 µM; with SK-BR-3, more than 40 µM; with T47D it was more than 40 µM; with MCF7, more than 40 µM. The % toxicity was 56% in the experiment with Hs-578T [2] and 38.2% in experiment [4].

In the case of `C[C@H]1O[C@@H](O[C@H]2CC[C@@]3(C)[C@@H](CC[C@@H]4[C@@H]3CC[C@]3(C)[C@@H](C5=CC(=O)OC5)CC[C@]43O)C2)[C@H](O)[C@H](O)[C@@H]1O[C@@H]1O[C@H](CO)[C@@H](O)[C@H](O)[C@H]1O`, the half-inhibitory concentration (IC50) in the experiment with Hs-578T [1] was determined as 0.593 µM; in experiment [3] it was 0.043 µM; in the experiment with SK-BR-3, 2.52 µM; with T47D, 1.76 µM; with MCF7 it was 5.3 µM. Also, the values for the % toxicity (in the experiment with Hs-578T [2]; in experiment [4]) were 91.5% and 51.7%, respectively.

Turning to `O=c1c(O[C@@H]2OC[C@@H](O)[C@H](O)[C@H]2O[C@@H]2O[C@H](CO)[C@H](O)[C@H](O)[C@H]2O)c(-c2ccc(O)cc2)oc2cc(O)cc(O)c12`, the IC50 (in the experiment on Hs-578T [1]; in experiment [3]; in the experiment on SK-BR-3; in the experiment on T47D; with MCF7) was more than 40 µM in each case. The values for the % toxicity (with Hs-578T [2]; in experiment [4]) were 32.7% and 13.9%, respectively.

With `C[C@]12CC[C@H](O[C@@H]3O[C@H](CO)[C@@H](O)[C@H](O)[C@H]3O)C[C@@H]1CC[C@@H]1[C@@H]2CC[C@]2(C)[C@@H](C3=CC(=O)OC3)CC[C@]12O` [DESGLUCOUZARIN], the IC50 was 6.28 µM with Hs-578T [1]; 1.05 µM in experiment [3]; 18.1 µM with SK-BR-3; 11.7 µM with T47D; 17 µM in the experiment on MCF7. Further, the % toxicity came out at 85.5% with Hs-578T [2] and 51.6% in experiment [4].

As for `C[C@]12CC[C@H](O)C[C@H]1CC[C@@H]1[C@@H]2CC[C@]2(C)[C@@H](C3=CC(=O)OC3)CC[C@]12O` [DIGITOXIGENIN], the IC50 amounted to 1.02 µM with Hs-578T [1]; 0.15 µM in experiment [3]; 4.42 µM with SK-BR-3; 2.53 µM in the experiment on T47D; 9.1 µM in the experiment on MCF7. The % toxicity worked out at 92.3% in the experiment on Hs-578T [2] and 49.8% in experiment [4].

Regarding `C[C@H]1O[C@@H](O[C@H]2[C@@H](O)C[C@H](O[C@H]3[C@@H](O)C[C@H](O[C@H]4CC[C@@]5(C)[C@H](CC[C@@H]6[C@@H]5C[C@@H](O)[C@]5(C)[C@@H](C7=CC(=O)OC7)CC[C@]65O)C4)O[C@@H]3C)O[C@@H]2C)C[C@H](O)[C@@H]1O` [DIGOXIN], the IC50 in the experiment on Hs-578T [1] turned out to be 0.251 µM; in experiment [3], 0.04 µM; with SK-BR-3, 1.08 µM; in the experiment on T47D, 0.66 µM; in the experiment with MCF7, 4.7 µM. The figures for the % toxicity (with Hs-578T [2]; in experiment [4]) were 93.5% and 47.7%, respectively.

Regarding `COc1cccc2c1C(=O)c1c(O)c3c(c(O)c1C2=O)C[C@@](O)(C(=O)CO)C[C@@H]3O[C@H]1C[C@H](N)[C@H](O)[C@H](C)O1` [DOXORUBICIN], the half-inhibitory concentration (IC50) in the experiment on Hs-578T [1] came to 0.546 µM; in experiment [3], 0.18 µM; with SK-BR-3, 0.21 µM; in the experiment on T47D it was 1.9 µM; in the experiment with MCF7, 1.54 µM. Also, the values for the % toxicity (in the experiment on Hs-578T [2]; in experiment [4]) were 98.3% and 64.3%, respectively.

For `C[C@@H]1O[C@@H](O[C@H]2C[C@@H](O)[C@]3(CO)[C@H]4[C@H](O)C[C@]5(C)[C@@H](C6=CC(=O)OC6)CC[C@]5(O)[C@@H]4CC[C@]3(O)C2)[C@H](O)[C@H](O)[C@H]1O` [OUABAIN], the half-inhibitory concentration (IC50) is 0.11 µM in the experiment with Hs-578T [1]; 0.006 µM in experiment [3]; 0.403 µM in the experiment with SK-BR-3; 0.385 µM in the experiment on T47D; 10.6 µM in the experiment with MCF7. For the same compound, the % toxicity in the experiment on Hs-578T [2] was 93%; in experiment [4], 55.8%.

Turning to `C[C@]12CC[C@H](O[C@@H]3O[C@H](CO[C@@H]4O[C@H](CO)[C@@H](O)[C@H](O)[C@H]4O)[C@@H](O)[C@H](O)[C@H]3O)C[C@@H]1CC[C@@H]1[C@@H]2CC[C@]2(C)[C@@H](C3=CC(=O)OC3)CC[C@]12O` [UZARIN], the half-inhibitory concentration (IC50) turned out to be 4.58 µM in the experiment with Hs-578T [1]; 0.76 µM in experiment [3]; 19.4 µM with SK-BR-3; 9.5 µM in the experiment with T47D; 11.6 µM in the experiment with MCF7. Further, the % toxicity is 84% with Hs-578T [2] and 54.7% in experiment [4].
